According to ChEMBL document CHEMBL4680178, “Design, synthesis and biological evaluation of new ganglioside GM3 analogues as potential agents for cancer therapy” (Eur J Med Chem, 2020):
Calls of active or inactive are those of the source. No cut-off for these calls is given here.

Tests used:
Type in all cases: functional, cell-based
[1] = tested on: HCT-116; assay: Antiproliferative activity against human HCT-116 cells assessed as inhibition of cell growth after 48 hrs by MTT assay; conditions: HCT-116, 48 h
Outline: (§1)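 Cells grown in RPMI-1640 with 10% heat-inactivated FBS at 37 °C, 5% CO2, seeded at 8×10^3/well, treated 48 h with compound at 20, 200, 400, 1000 μM or DMSO vehicle. MTT (5 mg/mL solution) added for 4 h at 37 °C; absorbance read at 570 nm. IC50 from three independent experiments, mean ± SD.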

[2] = tested on: K562; assay: Antiproliferative activity against human K562 cells assessed as inhibition of cell growth after 48 hrs by MTT assay; conditions: K562, 48 h; outline: as §1
[3] = tested on: B16; assay: Antimigratory activity against mouse B16 cells assessed as inhibition of cell migration at 6.25 to 25 uM measured after 24 hrs by scratch wound healing assay; conditions: dose 6.25-25 µM
Outline: (§2)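 Near-confluent monolayers (1.5×10^5 cells per well, RPMI-1640 + 10% FBS) scratched with a pipette tip, washed twice with serum-free RPMI-1640, then exposed to compound in fresh FBS-containing medium (DMSO solvent control) for 24 h. Wounds photographed by inverted microscopy; migration expressed as wound width at 24 h / wound width at 0 h (%). Triplicate.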

[4] = tested on: B16-F10; assay: Antimigratory activity against mouse B16-F10 cells assessed as inhibition of cell migration at 6.25 to 25 uM measured after 24 hrs by scratch wound healing assay; conditions: dose 6.25-25 µM; outline: as §2

IC50 [1] | IC50 [2] | Structure (SMILES) | inhibition [3] | inhibition [4]
150 µM | 149 µM | CCCCCCCCCCCCC/C=C/[C@@H](O)[C@@H](N)CO[C@@H]1O[C@H](CO)[C@@H](O[C@@H]2O[C@H](CO[C@]3(C(=O)O)C[C@H](O)[C@@H](NC(C)=O)[C@H]([C@H](O)[C@H](O)CO)O3)[C@H](O)[C@H](O)[C@H]2O)[C@H](O)[C@H]1O | Active | Active
201 µM | 201 µM | CCCCCCCCCCCCC/C=C/[C@@H](O)[C@H](CO[C@@H]1O[C@H](CO)[C@@H](O[C@@H]2O[C@H](CO[C@]3(C(=O)O)C[C@H](O)[C@@H](NC(C)=O)[C@H]([C@H](O)[C@H](O)CO)O3)[C@H](O)[C@H](O)[C@H]2O)[C@H](O)[C@H]1O)NC(=O)CCCCCCCCCCCCCCCCC | Active | Active
